Assay results published in ChEMBL document CHEMBL1944512, “Discovery of a novel chemotype of potent human ENaC blockers using a bioisostere approach. Part 1: quaternary amines” (Bioorg Med Chem Lett, 2012).

Tests used:
[1] = Inhibition of human ENaC in HBE cells by short-circuit current technique; assay type: cell-based
[2] = Thermodynamic solubility of the compound at pH 1 after 24 hrs of post-equilibriation by shake-flask method; assay type: physicochemical; conditions: buffer, read-out: Therm_solubility
[3] = Thermodynamic solubility of the compound at pH 4 after 24 hrs of post-equilibriation by shake-flask method; assay type: physicochemical; conditions: buffer, read-out: Therm_solubility
[4] = Thermodynamic solubility of the compound at pH 6.8 after 24 hrs of post-equilibriation by shake-flask method; assay type: physicochemical; conditions: buffer, read-out: Therm_solubility
[5] = Thermodynamic solubility of the compound at pH 9 after 24 hrs of post-equilibriation by shake-flask method; assay type: physicochemical; conditions: buffer, read-out: Therm_solubility
Homo sapiens = species on record: Homo sapiens; experiment: Ratio of amiloride IC50 to compound IC50 for human ENaC
HBE = experiment: Inhibition of human ENaC in HBE cells at 30 uM by short-circuit current technique; assay type: cell-based
[6] = Permeability from apical to basal side of human Caco2 cells; assay type: ADME, cell-based; conditions: Caco-2, read-out: permeability
[7] = Permeability from basal to apical side of human Caco2 cells; assay type: ADME, cell-based; conditions: Caco-2, read-out: permeability
[8] = biological target: T1, Voltage-gated inwardly rectifying potassium channel KCNH2 (Homo sapiens, UniProt Q12809); experiment: Binding affinity to human ERG channel
T1 sequence (Q12809 whole entry): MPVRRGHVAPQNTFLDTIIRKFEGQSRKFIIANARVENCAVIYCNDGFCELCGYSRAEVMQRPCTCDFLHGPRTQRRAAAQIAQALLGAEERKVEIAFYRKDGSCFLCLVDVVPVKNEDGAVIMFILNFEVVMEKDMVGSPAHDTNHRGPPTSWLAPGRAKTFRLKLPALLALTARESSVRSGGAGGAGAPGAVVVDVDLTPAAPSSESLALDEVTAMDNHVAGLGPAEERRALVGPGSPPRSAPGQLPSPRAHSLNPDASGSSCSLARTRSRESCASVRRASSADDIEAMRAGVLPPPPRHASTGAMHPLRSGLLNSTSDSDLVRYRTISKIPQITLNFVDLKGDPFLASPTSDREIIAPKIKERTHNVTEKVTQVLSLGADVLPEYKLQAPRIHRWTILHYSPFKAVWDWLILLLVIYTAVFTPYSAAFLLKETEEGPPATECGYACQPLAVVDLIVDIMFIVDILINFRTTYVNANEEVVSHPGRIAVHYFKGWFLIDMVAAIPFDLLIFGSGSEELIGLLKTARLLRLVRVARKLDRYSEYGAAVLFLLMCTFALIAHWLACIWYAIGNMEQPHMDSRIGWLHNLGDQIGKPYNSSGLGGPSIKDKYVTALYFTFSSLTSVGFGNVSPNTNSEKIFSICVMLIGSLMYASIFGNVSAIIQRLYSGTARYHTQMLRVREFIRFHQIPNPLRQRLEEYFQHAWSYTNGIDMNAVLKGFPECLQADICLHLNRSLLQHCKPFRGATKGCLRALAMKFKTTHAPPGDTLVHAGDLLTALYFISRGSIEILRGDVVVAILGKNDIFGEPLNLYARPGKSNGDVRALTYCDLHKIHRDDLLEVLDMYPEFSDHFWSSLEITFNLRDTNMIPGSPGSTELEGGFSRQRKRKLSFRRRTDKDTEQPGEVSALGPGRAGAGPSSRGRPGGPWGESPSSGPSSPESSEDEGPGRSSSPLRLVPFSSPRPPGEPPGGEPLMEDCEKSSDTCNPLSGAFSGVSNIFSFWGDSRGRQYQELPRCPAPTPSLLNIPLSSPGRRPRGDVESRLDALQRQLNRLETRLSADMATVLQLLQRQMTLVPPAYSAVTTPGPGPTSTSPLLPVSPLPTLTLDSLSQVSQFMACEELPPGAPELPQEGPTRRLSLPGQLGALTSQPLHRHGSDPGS

[9] = biological target: T1, Voltage-gated inwardly rectifying potassium channel KCNH2; experiment: Inhibition of human ERG channel by patch clamp assay
[10] = Inhibition of guinea pig ENaCbeta1/gamma1 expressed in FRT cells by short-circuit current technique; assay type: cell-based; conditions: Cavia porcellus
Method in brief: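 Fischer rat thyroid cells transiently infected with guinea-pig ENaC were used to measure channel blockade, and the value is reported as an IC50.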

Cavia porcellus = experiment: Blockade of tracheal potential difference in it dosed Dunkin Hartley guinea pig at 1hr; assay type: functional; conditions: Trachea

Structure (SMILES) | IC50 [1] | other results
C[N+](C)(CCCNC(=O)c1ccc(Cl)cc1)CCNC(=O)c1nc(Cl)c(N)nc1N | 740 nM | –
CN(C)CCNC(=O)c1nc(Cl)c(N)nc1N | 4780 nM | –
C[N+](C)(CCCCNC(=O)CCc1ccccc1)CCNC(=O)c1nc(Cl)c(N)nc1N | 910 nM | –
C[N+](C)(CCCCNC(=O)Cc1ccc(Cl)cc1)CCNC(=O)c1nc(Cl)c(N)nc1N | 720 nM | –
CN(C)CCCNC(=O)c1nc(Cl)c(N)nc1N | 17400 nM | –
CN(C)CCCCNC(=O)c1nc(Cl)c(N)nc1N | – | inhibition (HBE): < 60%
CNCCNC(=O)c1nc(Cl)c(N)nc1N | 4570 nM | –
C[N+](C)(C)CCNC(=O)c1nc(Cl)c(N)nc1N | 5810 nM | –
Cc1ccc(CC(=O)NCCCC[N+](C)(C)CCNC(=O)c2nc(Cl)c(N)nc2N)cc1 | 750 nM | –
C[N+](C)(CCCCNC(=O)c1ccccc1)CCNC(=O)c1nc(Cl)c(N)nc1N | 1230 nM | –
Cc1ccc(C(=O)NCCCC[N+](C)(C)CCNC(=O)c2nc(Cl)c(N)nc2N)cc1 | 880 nM | –
C[N+](C)(CCCCCNC(=O)c1ccc(Cl)cc1)CCNC(=O)c1nc(Cl)c(N)nc1N | 750 nM | –
C[N+](C)(CCCCNC(=O)Cc1ccccc1)CCNC(=O)c1nc(Cl)c(N)nc1N | 950 nM | –
C[N+](C)(CCCCCNS(=O)(=O)c1ccc(Cl)cc1)CCNC(=O)c1nc(Cl)c(N)nc1N | 960 nM | –
CN(C)CCN(C)C(=O)c1nc(Cl)c(N)nc1N | > 30000 nM | –
C[N+](C)(CCNC(=O)c1ccc(Cl)cc1)CCNC(=O)c1nc(Cl)c(N)nc1N | 1660 nM | –
N=C(N)NC(=O)c1nc(Cl)c(N)nc1N [AMILORIDE] | 220 nM | IC50 [10]: 540 nM; ED50 (Cavia porcellus): 0.016 mg/kg
NCCNC(=O)c1nc(Cl)c(N)nc1N | 3970 nM | –
C[N+](C)(CCNC(=O)c1nc(Cl)c(N)nc1N)CCNS(=O)(=O)c1ccc(Cl)cc1 | 1120 nM | –

Further lines, with some results ahead:

IC50 [1] | Structure (SMILES) | other results
20 nM | N/C(=N\C(=O)c1nc(Cl)c(N)nc1N)NCc1ccccc1 [BENZAMIL] | –
13 nM | COc1ccc(CCC[N+](C)(CCCc2ccc(OC)cc2)CCNC(=O)c2nc(Cl)c(N)nc2N)cc1.[Br-] | solubility thermodynamic at 24 h [2]: 600 µg/mL; solubility thermodynamic at 24 h [3]: 500 µg/mL; solubility thermodynamic at 24 h [4]: 900 µg/mL; solubility thermodynamic at 24 h [5]: 1000 µg/mL; Ratio IC50 (Homo sapiens): 100
160 nM | C[N+](C)(CCCCNC(=O)CCc1ccc(Cl)cc1)CCNC(=O)c1nc(Cl)c(N)nc1N | –
80 nM | C[N+](C)(CCCCNC(=O)CCc1ccc(OCc2ccccc2)cc1)CCNC(=O)c1nc(Cl)c(N)nc1N | –
60 nM | C[N+](C)(CCCCNC(=O)Cc1ccc(OCc2ccccc2)cc1)CCNC(=O)c1nc(Cl)c(N)nc1N.[Br-] | Papp A→B [6]: 3.33 ×10⁻⁶ cm/s; Papp B→A [7]: 2.55 ×10⁻⁶ cm/s; IC50 [8]: 330 nM; IC50 [9]: 10800 nM
590 nM | Cc1ccc(CCC(=O)NCCCC[N+](C)(C)CCNC(=O)c2nc(Cl)c(N)nc2N)cc1 | –
510 nM | C[N+](C)(CCCCNC(=O)c1ccc(Cl)cc1)CCNC(=O)c1nc(Cl)c(N)nc1N | –
250 nM | C[N+](C)(CCCCNS(=O)(=O)c1ccc(Cl)cc1)CCNC(=O)c1nc(Cl)c(N)nc1N | –
37 nM | COc1ccc(CCC[N+](CCCc2ccc(OC)cc2)(CCCc2ccc(OC)cc2)CCNC(=O)c2nc(Cl)c(N)nc2N)cc1 | –
290 nM | C[N+](C)(CCCNS(=O)(=O)c1ccc(Cl)cc1)CCNC(=O)c1nc(Cl)c(N)nc1N | –
270 nM | COc1ccc(CCC[N+](C)(C)CCNC(=O)c2nc(Cl)c(N)nc2N)cc1.[Br-] | solubility thermodynamic at 24 h [2]: 4800 µg/mL; solubility thermodynamic at 24 h [3]: 4900 µg/mL; solubility thermodynamic at 24 h [4]: 5000 µg/mL; solubility thermodynamic at 24 h [5]: 4700 µg/mL; IC50 [10]: 180 nM; ED50 (Cavia porcellus): 0.044 mg/kg; Papp A→B [6]: 0.93 ×10⁻⁶ cm/s; Papp B→A [7]: 1.67 ×10⁻⁶ cm/s
